From ChEMBL document CHEMBL2034975, “Cycloartane and friedelane triterpenoids from the leaves of Caloncoba glauca and their evaluation for inhibition of 11β-hydroxysteroid dehydrogenases” (J Nat Prod, 2012)

Legend:
Assay type in all cases: cell-based
[1] = target: T1, 11-beta-hydroxysteroid dehydrogenase 1 (Homo sapiens, UniProt P28845); test: Inhibition of human 11beta-HSD1 expressed in HEK293 cells assessed as conversion of [3H]cortisone into [3H]cortisol by scintillation proximity assay
Procedure, shortened: (§1)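 Full-length human or murine 11β-HSD1 cDNA was cloned into pcDNA3 and stably expressed in HEK-293 cells selected with 750 μg/mL G418. Microsomes from these cells were incubated with NADPH and [3H]cortisone. The [3H]cortisol formed was captured by a monoclonal antibody on protein A-coated SPA beads. Assays were run in duplicate and repeated twice; IC50 is given as the average. Glycyrrhizinic acid served as positive control.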
Target sequence in this assay (P28845 whole entry): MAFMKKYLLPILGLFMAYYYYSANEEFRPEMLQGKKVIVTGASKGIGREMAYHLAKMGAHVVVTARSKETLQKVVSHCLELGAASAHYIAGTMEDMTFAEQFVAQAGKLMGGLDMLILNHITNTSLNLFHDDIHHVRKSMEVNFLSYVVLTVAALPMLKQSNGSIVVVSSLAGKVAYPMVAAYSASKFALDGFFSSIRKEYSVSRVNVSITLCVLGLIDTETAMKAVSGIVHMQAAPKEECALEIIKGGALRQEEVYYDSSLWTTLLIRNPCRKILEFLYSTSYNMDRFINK

[2] = target: 11-beta-hydroxysteroid dehydrogenase 1 (Mus musculus, UniProt P50172); test: Inhibition of mouse 11beta-HSD1 expressed in HEK293 cells assessed as conversion of [3H]cortisone into [3H]cortisol by scintillation proximity assay; procedure, shortened: as §1
[3] = target: T2, 11-beta-hydroxysteroid dehydrogenase type 2 (Homo sapiens, UniProt P80365); test: Inhibition of human 11beta-HSD2 expressed in HEK293 cells assessed as conversion of [3H]cortisone into [3H]cortisol by scintillation proximity assay
T2 sequence (P80365 whole entry): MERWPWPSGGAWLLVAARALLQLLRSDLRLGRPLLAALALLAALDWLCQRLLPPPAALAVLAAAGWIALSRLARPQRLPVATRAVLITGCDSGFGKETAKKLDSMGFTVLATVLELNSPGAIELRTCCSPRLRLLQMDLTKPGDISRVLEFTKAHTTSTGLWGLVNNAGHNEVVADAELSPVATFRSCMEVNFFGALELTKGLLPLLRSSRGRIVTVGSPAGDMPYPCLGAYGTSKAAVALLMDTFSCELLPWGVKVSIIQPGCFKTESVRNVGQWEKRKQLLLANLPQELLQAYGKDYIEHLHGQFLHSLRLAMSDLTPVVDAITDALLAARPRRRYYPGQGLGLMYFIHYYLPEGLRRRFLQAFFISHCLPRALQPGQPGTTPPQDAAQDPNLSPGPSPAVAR

[4] = target: T3, 11-beta-hydroxysteroid dehydrogenase type 2 (Mus musculus, UniProt P51661); test: Inhibition of mouse 11beta-HSD2 expressed in HEK293 cells assessed as conversion of [3H]cortisone into [3H]cortisol by scintillation proximity assay
T3 sequence (P51661 whole entry): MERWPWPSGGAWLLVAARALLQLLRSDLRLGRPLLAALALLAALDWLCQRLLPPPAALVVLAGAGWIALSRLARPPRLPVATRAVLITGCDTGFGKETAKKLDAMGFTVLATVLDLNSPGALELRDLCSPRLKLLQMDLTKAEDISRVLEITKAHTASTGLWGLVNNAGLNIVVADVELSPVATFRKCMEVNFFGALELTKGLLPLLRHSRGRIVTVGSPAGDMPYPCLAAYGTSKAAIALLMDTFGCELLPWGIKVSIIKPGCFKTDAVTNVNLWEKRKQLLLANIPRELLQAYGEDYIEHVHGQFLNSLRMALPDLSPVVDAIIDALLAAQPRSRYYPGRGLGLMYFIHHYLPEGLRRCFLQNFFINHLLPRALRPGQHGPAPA

[5] = target: T1, 11-beta-hydroxysteroid dehydrogenase 1; test: Inhibition of human 11beta-HSD1 expressed in HEK293 cells assessed as conversion of [3H]cortisone into [3H]cortisol at 1 uM by scintillation proximity assay
Target sequence in this assay (P28845 whole entry, looked up): as the sequence (P28845 whole entry) above

[6] = target: 11-beta-hydroxysteroid dehydrogenase 1 (Mus musculus) (UniProt P50172); test: Inhibition of mouse 11beta-HSD1 expressed in HEK293 cells assessed as conversion of [3H]cortisone into [3H]cortisol at 1 uM by scintillation proximity assay
[7] = target: T4, 11-beta-hydroxysteroid dehydrogenase type 2 (Homo sapiens) (UniProt P80365); test: Inhibition of human 11beta-HSD2 expressed in HEK293 cells assessed as conversion of [3H]cortisone into [3H]cortisol at 1 uM by scintillation proximity assay
T4 sequence (whole entry): T2 sequence (P80365 whole entry)

[8] = target: T5, 11-beta-hydroxysteroid dehydrogenase type 2 (Mus musculus) (UniProt P51661); test: Inhibition of mouse 11beta-HSD2 expressed in HEK293 cells assessed as conversion of [3H]cortisone into [3H]cortisol at 1 uM by scintillation proximity assay
T5 sequence (whole entry): T3 sequence (P51661 whole entry)

Sequence of 11-beta-hydroxysteroid dehydrogenase 1 (Mus musculus) (P50172 whole entry, looked up): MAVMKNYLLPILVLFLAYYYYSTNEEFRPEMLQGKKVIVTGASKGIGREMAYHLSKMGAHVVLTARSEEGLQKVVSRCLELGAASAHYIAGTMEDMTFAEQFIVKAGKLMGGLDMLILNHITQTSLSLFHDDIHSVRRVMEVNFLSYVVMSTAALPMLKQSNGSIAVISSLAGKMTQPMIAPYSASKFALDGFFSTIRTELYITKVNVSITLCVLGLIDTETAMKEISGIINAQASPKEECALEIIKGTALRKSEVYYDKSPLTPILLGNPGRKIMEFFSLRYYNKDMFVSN
Sequence of 11-beta-hydroxysteroid dehydrogenase 1 (Mus musculus, UniProt P50172) (P50172 whole entry): as the sequence (P50172 whole entry, looked up) above

SMILES | IC50 [1] | IC50 [2] | IC50 [3] | IC50 [4] | inhibition [5] | inhibition [6] | inhibition [7] | inhibition [8]
C[C@H](CC[C@@H](O)C(C)(C)O)[C@H]1CC[C@@]2(C(=O)O)[C@@H]3CC[C@H]4C(C)(C)[C@@H](O)CC[C@@]45C[C@@]35CC[C@]12C (relative stereo) [CALONCOBIC ACID B] | 72 nM | 13 nM | 400 nM | > 100000 nM | – | – | – | –
CC(=O)O[C@H]1CC[C@@H]2[C@](C)(CC[C@H]3[C@@]2(C)CC[C@@]2(C(=O)O)[C@@H]4CC(C)(C)CC[C@]4(C)CC[C@]32C)[C@H]1C | – | – | – | – | < 50% | < 50% | < 50% | < 50%
C=C(C)[C@@H](O)CC[C@@H](C)[C@H]1CC[C@@]2(C(=O)O)[C@@H]3CC[C@H]4C(C)(C)C(=O)CC[C@@]45C[C@@]35CC[C@]12C (relative stereo) [CALONCOBIC ACID A] | 105 nM | 132 nM | > 100000 nM | > 100000 nM | – | – | – | –
C=C1C[C@@H]2[C@@](C)(CC[C@]3(C)[C@H]4CC[C@@]5(C)[C@@H](CC[C@H](O)[C@@H]5C)[C@]4(C)CC[C@@]23C(=O)O)C[C@@H]1O | – | – | – | – | < 50% | < 50% | < 50% | < 50%
C=C1C[C@@H]2[C@@]3(C)CC[C@]4(C)[C@H]5CC[C@@]6(C)[C@@H](CC[C@H](O)[C@@H]6C)[C@]5(C)CC[C@@]24C(=O)O[C@H]3[C@H]1O (relative stereo) | – | – | – | – | < 50% | < 50% | < 50% | < 50%
C[C@H](CC[C@H](O)C(C)(C)O)[C@H]1[C@@H](O)C[C@]23C(=O)O[C@@]4(CC[C@]12C)C[C@@H]1CCC(=O)C(C)(C)[C@@H]1CC[C@H]43 | – | – | – | – | < 50% | < 50% | < 50% | < 50%
C[C@@H]1CC[C@@H](C(C)(C)O)OC(=O)[C@@]23C[C@@H](O)[C@H]1[C@@]2(C)CC[C@@]12C[C@@]14CCC(=O)C(C)(C)[C@@H]4CC[C@H]23 | – | – | – | – | < 50% | < 50% | < 50% | < 50%
CC1(C)[C@@H](O[C@H]2O[C@H](C(=O)O)[C@@H](O)[C@H](O)[C@H]2O[C@@H]2O[C@H](C(=O)O)[C@@H](O)[C@H](O)[C@H]2O)CC[C@]2(C)[C@H]3C(=O)C=C4[C@@H]5C[C@@](C)(C(=O)O)CC[C@]5(C)CC[C@@]4(C)[C@]3(C)CC[C@@H]12 [GLYCYRRHIZIN] | 6 nM | 3 nM | – | – | – | – | – | –
